Results published in ChEMBL document CHEMBL4411331, “6-Amino-3-methylpyrimidinones as Potent, Selective, and Orally Efficacious SHP2 Inhibitors” (J Med Chem, 2019).
In brackets after ≈: the same amount, converted by molar mass.

How the values were obtained:
[1] = Permeability in human Caco2 cells; assay type: ADME, cell-based; settings: Caco-2, read-out: permeability
[2] = Aqueous solubility of the compound in 6.8 pH buffer; assay type: physicochemical; settings: pH 6.8 buffer
[3] = Apparent permeability across apical to basolateral side in human Caco2 cells; assay type: ADME, cell-based; settings: Caco-2
[4] = Intrinsic clearance in rat liver microsomes; assay type: ADME, Microsome; settings: read-out: CLH
[5] = Half life in rat liver microsomes; assay type: ADME, Microsome
[6] = Dose normalized AUC in rat at 1 mg/kg, po; assay type: ADME, organism-based; settings: in vivo
[7] = Oral bioavailability in rat at 1 mg/kg; assay type: ADME, organism-based; settings: in vivo
[8] = Intrinsic clearance in mouse liver microsomes; assay type: ADME, Microsome; settings: read-out: CLH
[9] = Half life in mouse liver microsomes; assay type: ADME, Microsome
[10] = Drug uptake in human Detroit 562 cells xenografted NU/NU mouse at 20 to 80 mg/kg, po BID; assay type: ADME, organism-based; settings: in vivo
Outline: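 Detroit-562 xenografts (5 x 10^5 cells subcutaneously in 50% matrigel/HBSS) were grown in female athymic NU/NU mice. At about 300 mm3 the mice were dosed by oral gavage, with 0.5% methylcellulose/0.1% Tween 80 as the vehicle control. Mice were euthanized at set times, and plasma and tumor fragments were collected for compound concentration.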

[11] = Clearance in rat; assay type: ADME; settings: in vivo
[12] = Half life in rat; assay type: ADME; settings: in vivo
[13] = Oral bioavailability in rat at 6 mg/kg; assay type: ADME, organism-based; settings: in vivo
[14] = Dose normalized AUC in rat at 6 mg/kg, po; assay type: ADME, organism-based; settings: in vivo

Compound	Papp [1] [×10⁻⁶ cm/s]	solubility [2] [µM]	Papp A→B [3] [×10⁻⁶ cm/s]	microsomal CLint [4] [µL/min/mg]	half-life [5] [h]	AUC/dose [6] [µM·h]	bioavailability [7] [%]	microsomal CLint [8] [µL/min/mg]	half-life [9] [h]	Drug uptake [10]	clearance [11] [mL/min/kg]	half-life [12] [h]	bioavailability [13] [%]	AUC/dose [14] [µM·h]
Cn1c(N2CCC(C)(CN)CC2)nc(N)c(Sc2cccc(Cl)c2Cl)c1=O	2.5	250 (≈ 107 µg/mL)												
C[C@@H]1OCC2(CCN(c3nc(N)c(Sc4cccnc4C(F)(F)F)c(=O)n3C)CC2)[C@@H]1N		980 (≈ 461 µg/mL)	1.02	7.9 to 11.1	> 2	0.45	29	7.9 to 11.1	> 2	Dose-dependent effect	21	10.9		
C[C@@H]1OCC2(CCN(c3nc(N)c(Sc4cccc(Cl)c4Cl)c(=O)n3C)CC2)[C@@H]1N			6.8	39.3	0.617	0.95	38							
C[C@H]1C[C@@H](N)C2(CCN(c3nc(N)c(Sc4cccnc4C(F)(F)F)c(=O)n3C)CC2)C1			< 0.5	3.4	6.6								1	0.03
